The species entered for experiment [1] is Mus musculus. The experiment is described as follows: (§1) Compound was tested for Immunosuppression activity by mixed lymphocyte reaction (MLR) in murine splenocytes of mice. In kind it is functional. The gist of the method:
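Two-way MLR: Balb/c and C57Bl/6 splenocytes combined in wells holding dried compound (eight dilutions, 10 to 3.33 × 10^-6 mg/mL, applied in EtOH and evaporated; duplicates). Incubated 96 h at 37 °C, 5% CO2, then pulsed 15 h with [3H]thymidine. Incorporated label counted after glass-fibre filtration. Proliferation expressed as percent of control; IC50 interpolated.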

The nature of experiment [2]: Non cytotoxic IM activity index which is the ratio of IC50 of LcV to IC50 of MLR. The format is functional.
Experiment [3] is described as follows: Compound was tested for Cytotoxic activity by lymphocyte viability assay. Particulars: Mus musculus. An outline of the steps:
(§2)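 Balb/c mouse splenocytes alone, added to wells holding dried test compound (eight dilutions, 10 to 3.33 × 10^-6 mg/mL, applied in EtOH and evaporated); culture-medium wells serve as nonspecific control. Incubated 96 h at 37 °C, 5% CO2, then MTT added; formazan dissolved in 2-propanol and absorbance read at 570 nm.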

For experiment [4], the species on record is Mus musculus. The description is as §1. In kind it is functional, organism-based. The gist of the method:
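Two-way mixed lymphocyte reaction using splenocytes from Balb/c and C57Bl/6 mice, combined in equal volumes. Compounds were dissolved in absolute EtOH and tested at eight dilutions from 10 to 3.33 × 10^-6 mg/mL, in duplicate, with the solvent dried onto the wells. Cultures ran 96 h at 37 °C in 5% CO2, then were pulsed 15 h with [3H]thymidine. Incorporation was counted by scintillation; IC50 was interpolated from % proliferation relative to control.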

The nature of experiment [5]: Compound was tested for Cytotoxic activity by lymphocyte viability assay. The settings on record: Mus musculus. The gist of the method: as §2

Values after ≈ are worked out from the molar mass of the structure shown.

A word on the IC50: it is the midpoint of a concentration-inhibition curve. Higher therefore signals lower potency.

Turning to `COc1cc([C@@H]2c3cc4c(c(O)c3C[C@H]3COC(=O)[C@@H]32)OCO4)cc(OC)c1OC` [BETA-PELTATIN A], the IC50 in experiment [1] was below 0.00945 µg/mL; in experiment [3], 19.7 µg/mL (≈ 47.5 µM). For the same compound, in experiment [2], the Selectivity index was above 2085.
With `COc1cc(C2c3cc4c(cc3CC3COC(=O)C32)OCO4)cc(OC)c1OC(C)=O` (configuration not stated), the figures for the IC50 in experiment [4] and in experiment [3] were 0.0718 µg/mL (≈ 0.168 µM) and 15.8 µg/mL (≈ 37.1 µM), respectively. Also, the Selectivity index in experiment [2] worked out at 220.
On the same counts, the results for `COc1cc(C2c3cc4c(cc3[C@@H](OC(C)=O)C3COC(=O)C23)OCO4)cc(OC)c1OC(C)=O` (some centres not stated) are 0.453 µg/mL (≈ 0.935 µM), 22.8 µg/mL (≈ 47.1 µM) and 50.
Take `COc1cc([C@@H]2c3cc4c(cc3C3=NN(c5ccccc5)C[C@H]3[C@@H]2COC(C)=O)OCO4)cc(OC)c1OC`: the values for the half-maximal inhibitory concentration (IC50) in experiment [1] and in experiment [3] were 9.29 µg/mL (≈ 17.5 µM) and above 100 µg/mL, respectively. For the same compound, the Selectivity index in experiment [2] was above 11.
On the same counts, the results for `COc1cc([C@@H]2c3cc4c(cc3C(=O)[C@H]3COC(=O)[C@H]23)OCO4)cc(OC)c1O` are 11.8 µg/mL (≈ 29.6 µM), above 25 µg/mL and above 2.
As to `COc1cc([C@@H]2c3cc4c(cc3C3=NOC[C@H]3[C@@H]2C(=O)O)OCO4)cc(OC)c1OC`, the figures for the IC50 in experiment [1] and in experiment [3] were below 0.009 µg/mL and 30 µg/mL (≈ 70.2 µM), respectively. Also, the Selectivity index in experiment [2] was above 3333.
On the same counts, the results for `COC(=O)[C@@H]1[C@H](c2cc(OC)c(OC)c(OC)c2)c2cc3c(cc2C2=NN(C(C)=O)C[C@H]21)OCO3` are 7.68 µg/mL (≈ 15.9 µM), above 100 µg/mL and above 13.
`COc1cc([C@@H]2c3cc4c(cc3[C@H](O)[C@H]3COC(=O)[C@H]23)OCO4)cc(OC)c1OC` [PODOFILOX]: the figures for the IC50 in experiment [4] and in experiment [5] were below 0.128 µg/mL and 280 µg/mL (≈ 676 µM), respectively. In addition, in experiment [2], the Selectivity index is given as above 2190.
With `COc1cc([C@@H]2c3cc4c(cc3[C@@H](O)[C@H]3COC(=O)[C@H]23)OCO4)cc(OC)c1OC` [EPIPODOPHYLLOTOXIN], the IC50 in experiment [1] was 0.229 µg/mL (≈ 0.553 µM); in experiment [3], above 65 µg/mL. Also, the Selectivity index in experiment [2] is above 284.
On the same counts, the results for `COc1cc([C@@H]2c3cc4c(c(O)c3C[C@H]3COC(=O)[C@@H]32)OCO4)cc(OC)c1O` are below 0.00495 µg/mL, 12.8 µg/mL (≈ 32 µM) and above 2586.
On to `COC(=O)[C@@H]1[C@H](c2cc(OC)c(OC)c(OC)c2)c2cc3c(cc2C2=NN(c4ccc(C)cc4)C[C@H]21)OCO3`, for which the IC50 was 0.848 µg/mL (≈ 1.6 µM) in experiment [1] and above 26 µg/mL in experiment [3]. For the same compound, in experiment [2], the Selectivity index is recorded as above 31.
Turning to `COC(=O)[C@@H]1[C@H](c2cc(OC)c(OC)c(OC)c2)c2cc3c(cc2C(=O)[C@H]1CO)OCO3`, the IC50 in experiment [1] was 1.41 µg/mL (≈ 3.17 µM); in experiment [3], above 25 µg/mL. Also, the Selectivity index in experiment [2] is on record as above 18.
Turning to `COc1cc(C2C3=C(COC3=O)Cc3cc4c(cc32)OCO4)cc(OC)c1OC` (configuration not stated), the figures for the IC50 in experiment [4] and in experiment [3] were 0.00825 µg/mL (≈ 0.0208 µM) and 27.5 µg/mL (≈ 69.4 µM), respectively. The Selectivity index in experiment [2] is on record as above 3333.
With `COc1cc([C@@H]2c3cc4c(cc3C[C@H]3COC(=O)[C@@H]32)OCO4)cc(OC)c1O` [4'-DEMETHYLDEOXYPODOPHYLLOTOXIN], the figures for the IC50 in experiment [1] and in experiment [3] were 0.00281 µg/mL (≈ 0.00731 µM) and 11.5 µg/mL (≈ 29.9 µM), respectively. In experiment [2], the Selectivity index stood at 4097.

The record behind these values is ChEMBL document CHEMBL1129241, “Immunosuppressive cyclolignans” (J Med Chem, 1996).
